High-throughput results deposited in PubChem by several laboratories.
CSC inhib – blocks cancer stem cells; cancer stem cell-like cells viability, luminescence; inhibition, % at 7.5 µM; 1.1% of 300,000 active; AID 2717; in the data active = inhibition above about 75%; inconclusive = no clear call, values can overlap the other calls; tested in HMLE shEcad cells
T cruzi repl – blocks replication of Trypanosoma cruzi | T. cruzi beta-gal in NIH3T3, luminescence, 90 h | inhibition, % (concentration not given with the values) | 1.4% of 300,000 active | AID 1885;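 active = mean inhibition across valid replicates above about 55%, limit read from the data; inconclusive = mean below that limit but half or more replicates reach it; inactive = mean below it, under half of replicates reach it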;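 note: signal also drops with host cell toxicity which is not excluded here; 0% = plate median of DMSO wells and 100% = zero luminescence signal; higher percent means less beta-gal luminescence so fewer parasites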
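Material: NIH/3T3 host cells with β-galactosidase reporter T. cruzi; Input: 5,000 host fibroblasts per well; Medium: DMEM, 2% fetal bovine serum; Compound: 50 nL DMSO compound solution per well; Schedule: 3 h host attachment, then at least 90 h co-culture; Detection: luminescent β-galactosidase signal after 60 min lysis.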
aSyn 5UTR inh – MLPCN primary screen, SNCA 5' untranslated region. alpha-synuclein 5'UTR reporter, inhibitor activity. inhibition, % (tested at 7.5 µM). 0.82% of 300,000 active; in the data active = inhibition above about 60%; inconclusive = no clear call, values can overlap the other calls;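 note: H4 neuroglioblastoma cells stably carrying SNCA 5'UTR luciferase fusion; 0% = DMSO wells and 100% = positive control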
SKKanGAS inh – blocks kanamycin growth of S. pyogenes SKKanGAS strain; BacTiter-Glo, 6 h; inhibition, % at 7.5 µM; 1.3% of 300,000 active;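 active = mean replicate score, as percent of positive control median, at least 50; inconclusive = mean below 50 but one replicate at or above 50; inactive = mean and every replicate below 50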;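 note: strain carries kanamycin resistance gene driven by streptokinase promoter and grows in 40 µg/ml kanamycin; loss of luminescence reflects streptokinase promoter inhibition or plain growth inhibition; 0% = median of DMSO wells and 100% = positive control at its reference dose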
Mdm2-MdmX inh – disrupts the human Mdm2-MdmX interaction; O15151+Q00987; SaOS-2 split-luciferase Mdm2/MdmX complementation, luminescence; inhibition, % at 8 µM; 3% of 330,000 active; AID 485346;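 active = inhibition of at least 50% at 8 µM in the primary screen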
Target sequence (O15151 whole entry, looked up): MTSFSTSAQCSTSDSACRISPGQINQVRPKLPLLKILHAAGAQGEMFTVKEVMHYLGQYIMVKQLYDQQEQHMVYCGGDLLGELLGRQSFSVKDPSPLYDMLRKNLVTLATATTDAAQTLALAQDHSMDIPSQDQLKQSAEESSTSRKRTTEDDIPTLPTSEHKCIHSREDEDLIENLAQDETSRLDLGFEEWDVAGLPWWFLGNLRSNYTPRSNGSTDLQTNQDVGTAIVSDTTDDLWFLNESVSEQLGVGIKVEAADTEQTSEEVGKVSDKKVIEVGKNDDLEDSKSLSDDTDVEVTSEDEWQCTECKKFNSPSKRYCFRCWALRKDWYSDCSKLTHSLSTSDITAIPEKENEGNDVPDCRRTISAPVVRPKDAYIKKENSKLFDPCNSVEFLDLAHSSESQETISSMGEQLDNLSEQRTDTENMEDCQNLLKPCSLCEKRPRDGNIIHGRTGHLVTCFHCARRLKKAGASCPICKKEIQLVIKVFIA
Target sequence (Q00987 whole entry, looked up): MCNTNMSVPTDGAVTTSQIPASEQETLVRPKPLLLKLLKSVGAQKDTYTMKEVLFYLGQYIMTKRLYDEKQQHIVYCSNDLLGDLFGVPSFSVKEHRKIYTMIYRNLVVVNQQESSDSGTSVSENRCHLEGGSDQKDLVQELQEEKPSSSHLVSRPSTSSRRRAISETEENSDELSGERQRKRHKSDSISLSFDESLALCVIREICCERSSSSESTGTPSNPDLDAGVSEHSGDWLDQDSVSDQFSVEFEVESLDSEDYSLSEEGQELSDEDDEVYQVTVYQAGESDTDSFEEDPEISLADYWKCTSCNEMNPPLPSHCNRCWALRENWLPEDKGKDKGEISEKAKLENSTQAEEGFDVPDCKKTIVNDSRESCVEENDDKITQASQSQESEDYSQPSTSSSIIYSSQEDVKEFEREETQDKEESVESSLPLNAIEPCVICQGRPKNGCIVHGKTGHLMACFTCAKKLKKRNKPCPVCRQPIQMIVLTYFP
Numbers without * were called inactive. Only some compounds are listed: those with a hit (about 5.4% of all), similar ones and a draw of the others.

CCc1ccc(-c2cn3nc(C)c(C)nc3n2)cc1 was read as CSC inhib -11, T cruzi repl -13, aSyn 5UTR inh 87*, SKKanGAS inh 42 and Mdm2-MdmX inh 45.
For C/C(=N/NS(=O)(=O)c1ccccc1)c1ccc(NC(=O)C2CC2)cc1 the results were CSC inhib 2, T cruzi repl -7, aSyn 5UTR inh -4, SKKanGAS inh -1 and Mdm2-MdmX inh 0.
COc1ccc(C(=O)NC(=S)NNC(=O)COc2ccccc2)cc1 was read as CSC inhib 26, T cruzi repl -9, aSyn 5UTR inh -4, SKKanGAS inh 88* and Mdm2-MdmX inh 14.
For O=C1COc2ccc(C(=O)COC(=O)c3cc(S(=O)(=O)NCc4ccccc4)ccc3O)cc2N1 the results were CSC inhib -5, T cruzi repl 7, aSyn 5UTR inh -3, SKKanGAS inh -2 and Mdm2-MdmX inh -1.
Screening COCCn1c(SCC(=O)NC(=O)NC(C)C)nc2ccccc21 returned CSC inhib -4, T cruzi repl -12, aSyn 5UTR inh 23, SKKanGAS inh -1 and Mdm2-MdmX inh 11.
CC(NC(=O)Cc1cccs1)c1ccccc1 (centres undefined) was read as CSC inhib -6, T cruzi repl -19, aSyn 5UTR inh 10, SKKanGAS inh 6 and Mdm2-MdmX inh -3.
Screening CCOc1cc(/C=N/Nc2cccc(C(=O)O)c2)ccc1OC(=O)c1ccccc1 returned T cruzi repl -17, aSyn 5UTR inh 98*, SKKanGAS inh 50* and Mdm2-MdmX inh -16.
CCOC(=O)c1c(-c2ccc(C)o2)csc1NC(=S)NC(=O)c1cccs1 was read as CSC inhib 56, T cruzi repl 37, aSyn 5UTR inh 9, SKKanGAS inh 61* and Mdm2-MdmX inh 35.
Screening CCCn1c(=O)c(C(=O)NNC(=O)Cc2ccccc2)c(O)c2ccccc21 returned CSC inhib 2, T cruzi repl 1, aSyn 5UTR inh 11, SKKanGAS inh 36 and Mdm2-MdmX inh 22.
`CCc1noc(C)c1C(=O)OCC(=O)NC(=O)c1ccccc1` gave CSC inhib -4, T cruzi repl -12, aSyn 5UTR inh -1, SKKanGAS inh 50* and Mdm2-MdmX inh 13.
Cc1ccc(S(=O)(=O)CCC(=O)OCC(=O)NC(C)c2ccc(F)cc2)cc1 (centres undefined) was read as CSC inhib -9 and Mdm2-MdmX inh 20.
N#C/C(=N\Nc1ccc(S(=O)(=O)N2CCOCC2)cc1)C(N)=S was read as CSC inhib -2, T cruzi repl 4, aSyn 5UTR inh 8, SKKanGAS inh 65* and Mdm2-MdmX inh 22.
COCCN(C(=O)C1CC(=O)N(Cc2ccccc2)C1)c1nc(-c2ccc([N+](=O)[O-])cc2)cs1 (centres undefined) was read as Mdm2-MdmX inh 4.
For COC(=O)Cc1c[nH]c2cccc(OCC(O)CN(Cc3ccc([N+](=O)[O-])cc3)C(C)(C)C)c12 (centres undefined) the results were CSC inhib 0, T cruzi repl 65*, aSyn 5UTR inh -8, SKKanGAS inh -3 and Mdm2-MdmX inh 11.
For O=S(=O)(c1ccc(F)cc1)c1nc(-c2ccccc2)oc1N1CCOCC1 the results were CSC inhib 0, T cruzi repl 10, aSyn 5UTR inh 10, SKKanGAS inh 54* and Mdm2-MdmX inh -1.
For Cc1cccc(N2CCN(c3nc(C)cc(C)c3C#N)CC2C)c1 (centres undefined) the results were CSC inhib 30, T cruzi repl 65*, aSyn 5UTR inh -6, SKKanGAS inh 22 and Mdm2-MdmX inh 2.
For C#CCOCCOCCOCCNc1nc(N2CCN(C(=O)CCCCCCCCCCNC(=O)[C@H](CCCCN)n3cc(CCCC(=O)O)nn3)CC2)nc(N2CCN(C(=O)CCCCCCCCCCNC(=O)[C@H](CCCN=C(N)N)n3cc(C[C@@H](C)CC)nn3)CC2)n1 the results were CSC inhib -19, T cruzi repl 50, aSyn 5UTR inh -132, SKKanGAS inh 4 and Mdm2-MdmX inh 6.
CCOC(=O)C(=O)NNc1ccc(F)cc1 was read as CSC inhib 101*, T cruzi repl 45, aSyn 5UTR inh -14, SKKanGAS inh 0 and Mdm2-MdmX inh -15.
Screening O=C(Nc1oc2ccccc2c(=O)c1-c1ccc(Cl)cc1)c1ccco1 returned CSC inhib -10, T cruzi repl -11, aSyn 5UTR inh 7, SKKanGAS inh 15 and Mdm2-MdmX inh 12.
`CCn1ccc(C(=O)NC2C(=O)N3C(C(=O)O)=C(C)CSC23)n1` (centres undefined) gave CSC inhib 13, T cruzi repl -22, aSyn 5UTR inh 0, SKKanGAS inh -6 and Mdm2-MdmX inh 19.
Screening CC(=O)c1c(C)[nH]c(C(=O)OCCOc2ccccc2)c1C returned CSC inhib 15, T cruzi repl 10, aSyn 5UTR inh 67*, SKKanGAS inh -7 and Mdm2-MdmX inh -11.
For O=C(OCCN(C1=NS(=O)(=O)c2ccccc21)c1ccccc1Cl)c1ccc(Cl)cc1 the results were CSC inhib -4, T cruzi repl 8, aSyn 5UTR inh -2, SKKanGAS inh 23 and Mdm2-MdmX inh 22.
For COc1ccc(-n2cnc3ccccc32)cc1 the results were CSC inhib 13, T cruzi repl -2, aSyn 5UTR inh -41, SKKanGAS inh -15 and Mdm2-MdmX inh 47.
Screening CCc1ccc(C(=O)Nc2cc3c(cc2Cl)OCCCO3)cc1 returned CSC inhib -21, T cruzi repl -1, aSyn 5UTR inh -172, SKKanGAS inh -24 and Mdm2-MdmX inh -161.
`CC(C)NC(=S)NNc1ncnc2sc3c(c12)CC(C)(C)OC3` gave CSC inhib -7, T cruzi repl -29, aSyn 5UTR inh 31, SKKanGAS inh 1 and Mdm2-MdmX inh 5.
For CC(C)c1ccccc1OS(N)(=O)=O the results were CSC inhib 4, T cruzi repl -25, aSyn 5UTR inh -8, SKKanGAS inh 2 and Mdm2-MdmX inh 19.
For C=CCN(c1ccccc1)S(=O)(=O)c1cccc(C(=O)Nc2ccc(N3CCOCC3)cc2)c1 the results were Mdm2-MdmX inh 14.
For O=C(Nc1ccccc1)C(=O)Nc1ccc2c(c1)N(C(=O)C1CC1)CCC2 the results were T cruzi repl 2, aSyn 5UTR inh -121, SKKanGAS inh 55* and Mdm2-MdmX inh -79.
For CCOC(=O)c1cnc(-c2ccccc2O)nc1Cl the results were CSC inhib -3, T cruzi repl 5, aSyn 5UTR inh -18, SKKanGAS inh 6 and Mdm2-MdmX inh 9.
Cc1ccccc1NC(=O)c1ccc(Nc2c([N+](=O)[O-])cc([N+](=O)[O-])c3ccccc23)cc1 was read as CSC inhib 34, T cruzi repl 63*, aSyn 5UTR inh 24, SKKanGAS inh 15 and Mdm2-MdmX inh 44.
CC1=CC(C)(C)N(S(=O)(=O)c2ccc(F)cc2)c2ccc(C)cc21 was read as CSC inhib 87*, T cruzi repl 1, aSyn 5UTR inh 8, SKKanGAS inh 6 and Mdm2-MdmX inh 47.
Cc1cccc(N2CCN(C(=O)C3CCN(c4ncnc5c4nc4n5CCCCC4)CC3)CC2)c1C was read as CSC inhib 38, T cruzi repl 5, aSyn 5UTR inh -1, SKKanGAS inh -8 and Mdm2-MdmX inh 36.
